High-throughput results from PubChem.
NPY Y1 blocker: NPY-Y1 receptor antagonists, primary screen, cell-based | Neuropeptide Y receptor type 1 (Homo sapiens), P25929 | 200,000 tested, 1% active | AID 1040, 2008 | HEK293-CNG Y1 cells, membrane potential fluorescence; NPY at EC95, then isoproterenol | inhibition, % at 3.6 µM;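 active = inhibition above the campaign mean inhibition of all tested compounds plus 3 SD, cut at about 20% in these data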
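Material: HEK293 Y1/CNG channel cell line | Also added: NPY (25 nM), isoproterenol (1 µM), Ro 20-1724 (25 µM) | Compound: One concentration, 3.6 µM, in 0.4% DMSO | Schedule: 3 h dye uptake, 1 h room-temperature compound, 45 min post-isoproterenol | Signal: Membrane-potential fluorescent dye readout | Read-out: % inhibition of NPY effect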
NPY-Y2 antag: NPY-Y2 receptor antagonists, primary screen, cell-based. Neuropeptide Y receptor type 2 (Homo sapiens), P49146. NPY-Y2 expressing cells, antagonist mode. inhibition, % at 2.7 µM. 140,000 tested, 0.99% active; in the data active = inhibition above about 17%
Target sequence (P49146 whole entry, looked up): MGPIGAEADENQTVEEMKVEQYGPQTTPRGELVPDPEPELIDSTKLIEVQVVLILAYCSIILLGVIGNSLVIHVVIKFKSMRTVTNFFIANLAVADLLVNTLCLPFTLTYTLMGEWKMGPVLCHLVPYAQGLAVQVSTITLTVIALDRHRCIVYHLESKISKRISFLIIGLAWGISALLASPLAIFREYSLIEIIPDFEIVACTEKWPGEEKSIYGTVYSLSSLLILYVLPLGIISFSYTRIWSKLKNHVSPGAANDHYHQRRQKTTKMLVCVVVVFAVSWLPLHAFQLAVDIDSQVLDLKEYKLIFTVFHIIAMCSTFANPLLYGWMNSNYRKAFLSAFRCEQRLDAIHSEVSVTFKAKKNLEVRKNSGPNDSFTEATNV
NPY1 pot ag: NPY-Y1 receptor potentiators or agonists, primary screen, cell-based; Neuropeptide Y receptor type 1 (Homo sapiens), P25929; NPY-Y1 expressing cells, potentiator/agonist activation; activation, % at 3.6 µM; 220,000 tested, 0.37% active; in the data active = activation above about 33%, passing the limit was not always enough;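 also: cells stimulated with NPY at EC10 then isoproterenol at EC100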
NPY-Y2 PAM-ag: NPY-Y2 potentiators or agonists, primary screen, cell-based. AID 1359, 2008. 220,000 tested, 0.45% active. activation, % at 3.6 µM. cells expressing NPY-Y2, potentiator/agonist read-out; in the data active = activation above about 27%;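 also: cells stimulated with NPY near EC25 plus isoproterenol at EC100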
NPY-Y1 antag ct: NPY-Y1 receptor antagonists, selectivity check, counter-screen for NPY-Y2 antagonist project, cell-based. 710 tested, 19% active. cell-based NPY-Y1 antagonism counterscreen. shares compounds with NPY-Y2 antag. inhibition, % at 3.6 µM;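 also: cells challenged with NPY then isoproterenol with cAMP sensed through a CNG channel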
NPY2 antag conf: NPY-Y2 receptor antagonists, retest of hits, confirmation, HEK293-CNG cells, membrane potential fluorescence, triplicate; HEK293 NPY-Y2 CNG channel; 710 tested, 32% active; inhibition, % at 2.8 µM; AID 1257, 2008; shares compounds with NPY-Y2 antag;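 active = mean inhibition of triplicate wells above the hit cutoff set in the primary screen, cut at about 17% in these data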
NPY1 antag conf: NPY-Y1 receptor antagonists, retest of hits, confirmation, HEK293-CNG cells, membrane potential fluorescence, triplicate | 1,200 tested, 21% active | shares compounds with NPY Y1 blocker | inhibition, % at 3.6 µM | cAMP; NPY challenge against isoproterenol-raised cAMP
NPY2 antag ctr: NPY-Y2 receptor antagonists, selectivity check, confirmation, counter-screen for NPY-Y1 antagonist project, HEK293-CNG cells, membrane potential fluorescence, triplicate; AID 1255, 2008; inhibition, % at 3.6 µM; shares compounds with NPY Y1 blocker; 1,200 tested, 28% active; antagonism; cells given NPY, then isoproterenol; in the data active = inhibition above about 17%
Each line names hits and unclear results; the compound was inactive in the other large screens (follow-up assays come after a bar, where shown). Rows were chosen to be rich in hits. Some 1.8% of all compounds tested hit in one or more screens of this group. Rule as the data show it, unless noted: active = inhibition above about 20%; inactive = the rest.

COc1ccc(N(CC(=O)N/N=C/c2ccc(OC3CSC3)cc2)S(=O)(=O)c2ccccc2)cc1	NPY-Y2 antag 21 | NPY-Y1 antag ct 22 | NPY2 antag conf 54
Cc1ccc(N=C(NOC(=O)c2ccccc2)c2nonc2N)c(C)c1	NPY-Y2 antag 25 | NPY-Y1 antag ct inactive | NPY2 antag conf inactive
CCC(C)(C)n1nnnc1C(c1ccncc1)N1CCN(c2cccc(OC)c2)CC1 (stereo not given)	none
Cc1ccc(C(=O)NCC(=O)OCC(=O)Nc2ccccc2[N+](=O)[O-])cc1	none
Cc1cc(C)c(OCC(=O)Nc2nnc(-c3ccco3)o2)c(C)c1	NPY Y1 blocker 31 (no result: NPY-Y2 antag) | NPY1 antag conf inactive | NPY2 antag ctr inactive
Cc1ccc(Nc2nc(N)nc(CSc3nc(C)cc(C)n3)n2)cc1	NPY-Y2 antag 29 | NPY-Y1 antag ct inactive | NPY2 antag conf inactive
Cc1cc(C)c(C(=O)CSc2nnc(N)s2)c(C)c1	none (no result: NPY-Y2 antag)
O=C(COc1ccccc1)Nc1cc(C(F)(F)F)ccc1N1CCCC1	NPY-Y2 antag 20 | NPY-Y1 antag ct 27 | NPY2 antag conf inactive
O=C(Cn1ccc([N+](=O)[O-])n1)Nc1ccccn1	none (no result: NPY-Y2 antag)
O=C(O)CSc1nnc(-c2ccc3c(c2)OCO3)o1	NPY-Y2 antag 31 | NPY-Y1 antag ct inactive | NPY2 antag conf 18
CCOC(=O)CSc1nnc(COc2cccc(C)c2)o1	none (no result: NPY-Y2 antag)
CCC(C)(C(=O)NC1CCCCC1)N(Cc1ccco1)C(=O)c1ccccn1 (stereo not given)	NPY-Y2 antag 17 | NPY-Y1 antag ct inactive | NPY2 antag conf inactive
N=c1n(Cc2ccccc2)c2ccccc2n1CC(O)c1ccccc1 (stereo not given)	NPY Y1 blocker 28 | NPY1 antag conf inactive | NPY2 antag ctr inactive
O=C(Nc1ccccc1N1CCCCC1)c1ccccc1F	none
CCn1nc(C(=O)OCC(=O)c2cc(C)n(Cc3cccs3)c2C)c2ccccc2c1=O	NPY-Y2 antag 24 | NPY-Y1 antag ct inactive | NPY2 antag conf 25
COc1ccc(C)cc1N(C(=O)COc1cccc(F)c1)c1nc2ccccc2s1	none
Cc1nc(N2CCOCC2)c2c(C)c(C(=O)Nc3ccccc3Cl)sc2n1	none (no result: NPY-Y2 antag)
CCN(CC)S(=O)(=O)c1ccc(N2CCCC2)c(C(=O)OCC(=O)Nc2cc(C)on2)c1	none (no result: NPY Y1 blocker, NPY-Y2 antag)
COc1ccccc1NC(=O)Nc1cc(NC(=O)Nc2ccccc2OC)c(C)nc1C	none
CCOC(=O)c1c(NC(=O)CN2CCN(C)CC2)sc(C(=O)Nc2ccccc2)c1C	NPY Y1 blocker 27 (no result: NPY-Y2 antag) | NPY1 antag conf inactive | NPY2 antag ctr inactive
CCC(=O)Nc1nonc1-c1nc2ccccc2n1Cc1cccc2ccccc12	NPY-Y2 antag 18 | NPY-Y1 antag ct 26 | NPY2 antag conf 41
Cc1onc(-c2ccccc2)c1C(=O)N=C(N)c1ccc(C(F)(F)F)cc1	none (no result: NPY Y1 blocker, NPY-Y2 antag)
CC(C)c1ccc(O)c(N)c1	none
Fc1ccccc1CNCCC(Cc1ccccc1)c1ccc2c(c1)OCO2 (stereo not given)	none
CCCNC(=O)c1csc2c1CCCCC2	none
Clc1ccc(OCc2cc(-c3ccccc3)no2)cc1Cl	NPY-Y2 antag 23 | NPY-Y1 antag ct 39 | NPY2 antag conf 39
Cc1ccc(-c2nn3c(C)nnc3s2)cc1NC(=O)c1ccc(-c2ccc(Cl)cc2Cl)o1	NPY-Y2 antag 19 | NPY-Y1 antag ct 22 | NPY2 antag conf 24
Cc1c(Cl)cnc(NC(=O)COC(=O)Cc2coc3ccc4ccccc4c23)c1Cl	NPY Y1 blocker 23.4 | NPY1 antag conf inactive | NPY2 antag ctr inactive
Cn1cc(/C=N\O)nc2c(=O)n(-c3ccccc3)c(=O)nc1-2	none (no result: NPY-Y2 antag)
C=CCc1cccc(/C=N/NC(=O)CCC(=O)Nc2ccc(C)cc2)c1O	none
Cc1c(C(=O)OCC(C)C)[nH]c2c1C(=O)CC(c1cccs1)C2 (stereo not given)	NPY Y1 blocker 30 | NPY1 antag conf inactive | NPY2 antag ctr 24
COc1ccc(-c2n[nH]c(C)c2-c2cnn(-c3ccccc3)c2)c(O)c1C	none
Nc1nonc1C(=O)NCCNCc1ccccc1OCc1ccc(F)cc1	NPY-Y2 antag 17 | NPY-Y1 antag ct inactive | NPY2 antag conf inactive
CCOc1ccc(C(C(=O)NC2CCCC2)N(Cc2ccccc2)C(=O)c2nsc(Cl)c2Cl)cc1 (stereo not given)	NPY-Y2 antag 25 | NPY-Y1 antag ct 21 | NPY2 antag conf inactive
COc1cc(-c2nnc(COc3ccc4ccccc4c3)o2)cc(OC)c1OC	NPY Y1 blocker 22.7 | NPY1 antag conf inactive | NPY2 antag ctr inactive
Cc1ccc([N+](=O)[O-])c(OCCN2CCCCCC2)c1	none
N#C/C(=C\c1cn(Cc2ccc(F)cc2)c2ccccc12)C(=O)NCc1ccco1	NPY-Y2 antag 18 | NPY-Y1 antag ct inactive | NPY2 antag conf inactive
O=C(c1cnccn1)N(Cc1ccco1)C1(C(=O)NC2CCCCC2)CCCCC1	NPY Y1 blocker 31 | NPY1 antag conf 27 | NPY2 antag ctr inactive
Cc1cccc(OCC(O)Cn2c(=N)n(Cc3ccccc3)c3ccccc32)c1 (stereo not given)	none (no result: NPY Y1 blocker, NPY-Y2 antag)
Cc1c(NC(=O)C(Sc2ccccc2)c2ccccc2)cccc1[N+](=O)[O-] (stereo not given)	NPY-Y2 antag 18 | NPY-Y1 antag ct inactive | NPY2 antag conf inactive
CC(C)(C)c1ccc(NC(=O)COC(=O)C2(C)CC2(Cl)Cl)cc1 (stereo not given)	none (no result: NPY-Y2 antag)
COc1ccc2c(c1)C(C)=CC(C)(C)N2C(=O)C(C)N1C(=O)c2ccccc2C1=O (stereo not given)	none
Cc1sc(NC(=O)CN2CCOCC2)c(C#N)c1C	none (no result: NPY Y1 blocker, NPY-Y2 antag)
CCOC(=O)C1CCCN(c2nc(C)nc3c2oc2ccccc23)C1 (stereo not given)	NPY-Y2 antag 18 | NPY-Y1 antag ct inactive | NPY2 antag conf inactive
NC(=O)c1nn(CC(=O)Nc2ccc3c(c2)OCO3)cc1[N+](=O)[O-]	none (no result: NPY-Y2 antag)
O=C(Cc1ccc(Br)cc1)OCC(=O)c1ccc2c(c1)OCCO2	NPY-Y2 antag 17 | NPY-Y1 antag ct inactive | NPY2 antag conf inactive
CCCCOC(=O)c1ccc(NC(=O)c2ccccc2OC)cc1	none
